Key:
[1] = In vitro percent inhibition of […] murine endothelial cell proliferation garnered from C57BL/6 mice infected with ectotropic virus at 3 ug/mL; assay type: functional; details: Mus musculus
How it was run: (§1)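 SVR cells (C57BL/6 murine endothelial cells immortalized with SV40 large T and activated H-ras) plated at 10,000/well on gelatinized wells. Grown 24 h at 37 °C, 10% CO2, in 5% DMEM. Medium then replaced with fresh 5% DMEM containing 3 or 6 µg/mL compound (from 1 mg/mL DMSO stocks) for 72 h. Surviving trypsinized cells Coulter-counted; percent inhibition versus DMSO control.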

[2] = In vitro percent inhibition of […] murine endothelial cell proliferation garnered from C57BL/6 mice infected with ectotropic virus at 6 ug/mL; assay type: functional; details: Mus musculus; how it was run: as §1

SMILES	inhibition at 3 µg/mL [1] [%]	inhibition at 6 µg/mL [2] [%]
COc1cc(/C=C2\CCC/C(=C\c3ccc(O)c(OC)c3)C2=O)ccc1O [CYCLOVALONE]	90.1	96
O=C(/C=C/c1c(Cl)cccc1Cl)/C=C/c1c(Cl)cccc1Cl	87.1	90.4
O=C(/C=C/c1ccccn1)c1ccccc1 [WR-190433]	89.1	96.9
O=C1/C(=C/c2ccccc2)CCC/C1=C\c1ccccc1 [2,6-DIBENZYLIDENECYCLOHEXANONE]	94.4	97.7
O=C(/C=C/c1ccccc1)c1ccccc1 [CHALCONE]	92.8	94.4
O=C(/C=C/c1c(Cl)cccc1Cl)c1ccccc1	92.9	97.5
O=C(/C=C/c1ccccc1)/C=C/c1ccccc1	96.6	97.7
O=C(/C=C/c1ccccc1)c1ccc2ccccc2c1	92.2	94.7
O=C1/C(=C/c2ccccn2)CCC/C1=C\c1ccccn1	92.9	96.7
Cc1ccc(C(=O)/C=C/c2c(Cl)cccc2Cl)cc1	98.2	98.1
